# Measured values pooled from the literature.
# Protocols differ between the studies behind these lines.
# Organism: Micrococcus luteus
Structure (SMILES),read-out,technique,strain,tested at,time,measurement,value
C/C=C(\C)c1cc(O)c(C)c(OC(=O)c2c(C)c(Cl)c(O)c(Cl)c2O)c1,microbial growth,broth dilution,ML01,,,MIC,4 µg/mL
CN[C@H](CC(C)C)C(=O)N[C@H]1C(=O)N[C@@H](CC(N)=O)C(=O)N[C@H]2C(=O)N[C@H]3C(=O)N[C@H](C(=O)N[C@H](C(=O)O)c4cc(O)cc(O)c4-c4cc3ccc4O)[C@H](O)c3ccc(c(Cl)c3)Oc3cc2cc(c3O[C@@H]2O[C@H](CO)[C@@H](O)[C@H](O)[C@H]2O[C@H]2C[C@](C)(N)[C@H](O)[C@H](C)O2)Oc2ccc(cc2Cl)[C@H]1O,microbial growth,broth dilution,ATCC10240,,,MIC,0.12 µg/mL
CC1=NN(CNc2c(O)c(S(=O)(=O)O)cc3ccccc23)C(=O)C1=NNn1c(-c2ccccc2)nc2ccccc2c1=O,microbial growth,broth dilution,,,24 h,MIC,83.7 µM
CN[C@H](CC(C)C)C(=O)N[C@H]1C(=O)N[C@@H](CC(N)=O)C(=O)N[C@H]2C(=O)N[C@H]3C(=O)N[C@H](C(=O)N[C@H](C(=O)O)c4cc(O)cc(O)c4-c4cc3ccc4O)[C@H](O)c3ccc(c(Cl)c3)Oc3cc2cc(c3O[C@@H]2O[C@H](CO)[C@@H](O)[C@H](O)[C@H]2O[C@H]2C[C@](C)(N)[C@H](O)[C@H](C)O2)Oc2ccc(cc2Cl)[C@H]1O,microbial growth,broth dilution,ML01,,,MIC,0.13 µg/mL
O=C(O)c1cn(C2CC2)c2cc(N3CCNCC3)c(F)cc2c1=O,microbial growth,disc diffusion,,100 µg/mL,24 h,inhibition zone,25 mm
O=C1NN=C(N=Cc2ccc(O)c(O)c2)C1=NNn1c(-c2ccccc2)nc2ccccc2c1=O,microbial growth,broth dilution,,,24 h,MIC,53.5 µM
O=C(O)CN1C(=O)/C(=C/c2ccc(-c3ccc(N(c4ccccc4)c4ccccc4)cc3)c3ccccc23)SC1=S,microbial killing,broth dilution,ATCC10240,,,MBC,62.5 µg/mL
O=C1NN=C(N=Cc2ccccc2O)C1=NNn1c(-c2ccccc2)nc2ccccc2c1=O,microbial growth,broth dilution,,,24 h,MIC,55.4 µM
CC1(C)S[C@@H]2[C@H](NC(=O)[C@H](N)c3ccccc3)C(=O)N2[C@H]1C(=O)O,microbial growth,agar dilution,ATCC10240,26.93 µM,,inhibition,100%
